Published values gathered from unrelated publications.
Cell line: HeLa
Read-out: cell growth or viability

SMILES | method | time | IC50
O=C(Cc1ccc2ccccc2c1)N[C@@H](Cc1ccccc1)C(=O)N[C@@H](Cc1ccccc1)C(=O)N[C@@H](Cc1ccc(OP(=O)(O)O)cc1)C(=O)O | MTT | 48 h | > 500000 nM
N.N.[Cl][Pt][Cl] | MTT | 48 h | 17000 nM
Nc1cc(Cl)c(Cl)cc1N |  | 72 h | 50000 nM
CC[C@@]1(OC(=O)[C@H](C)N)C(=O)OCc2c1cc1n(c2=O)Cc2cc3cc4c(cc3nc2-1)OCO4 | MTT |  | 103 nM
N#Cc1ccc(NC(=S)NN=Cc2ccc([N+](=O)[O-])cc2)cc1 |  | 72 h | 142 µg/mL
COc1cc(C(=O)c2cc3c(-c4ccccc4)c(O)ccc3o2)cc(OC)c1OC |  |  | 31000 nM
N#Cc1ccc(NC(=S)NN=Cc2ccc(O)cc2)cc1 |  | 72 h | 91 µg/mL
CC[C@@]1(OC(=O)[C@@H](N)CCCCN)C(=O)OCc2c1cc1n(c2=O)Cc2cc3cc4c(cc3nc2-1)OCO4 | MTT |  | 24 nM
CC[C@H](C)[C@@H]([C@@H](CC(=O)N1CCC[C@H]1[C@H](OC)[C@@H](C)C(=O)N[C@H](C)[C@@H](O)c1ccccc1)OC)N(C)C(=O)[C@@H](NC(=O)[C@H](C(C)C)N(C)C(=O)OCc1ccc(NC(=O)[C@H](CCCNC(N)=O)NC(=O)[C@@H](NC(=O)CCCCCN2C(=O)CC(SCCC(=O)N[C@@H](Cc3cn(CCOCCNCCCCCCOc4cc(OCCCc5c(C)n[nH]c5C)cc(C(=O)O)c4)nn3)C(=O)NCCCCCC(=O)NCCCC[C@H](NC(=O)N[C@@H](CCC(=O)O)C(=O)O)C(=O)O)C2=O)C(C)C)cc1)C(C)C (stereo partly shown) | MTT |  | 372 nM
N.N.[Cl][Pt][Cl] |  | 72 h | 0.22 µg/mL
COc1c2c(cc3c1OCO3)[C@]13C=C[C@H](OC)C[C@@H]1[N@](C2)C[C@H]3OC(=O)c1ccc2ccccc2c1 | WST-1 | 48 h | > 10000 nM
CC[C@@]1(OC(=O)[C@@H](N)CCSC)C(=O)OCc2c1cc1n(c2=O)Cc2cc3cc4c(cc3nc2-1)OCO4 | MTT |  | 95 nM
COc1c2c(cc3c1OCO3)[C@]13C=C[C@H](OC)C[C@@H]1[N@](C2)C[C@H]3OC(=O)c1ccco1 | WST-1 | 48 h | > 10000 nM
CC[C@@]1(OC(=O)[C@@H](N)C(C)C)C(=O)OCc2c1cc1n(c2=O)Cc2cc3cc4c(cc3nc2-1)OCO4 | MTT |  | 114 nM
C[C@]12C=CC(=O)C[C@@H]1CC[C@@H]1[C@@H]2C(=O)C[C@@]2(C)[C@H]1CC[C@]2(C)O | MTT | 24 h | 19200 nM
CC[C@@]1(OC(=O)Cc2c(C)n(C(=O)c3ccc(Cl)cc3)c3ccc(OC)cc23)C(=O)OCc2c1cc1n(c2=O)Cc2cc3cc4c(cc3nc2-1)OCO4 | MTT |  | 306 nM
N#Cc1ccc(NC(=S)NN=Cc2ccccc2)cc1 |  | 72 h | 67 µg/mL
CC[C@@]1(OC(=O)CN)C(=O)OCc2c1cc1n(c2=O)Cc2cc3cc4c(cc3nc2-1)OCO4 | MTT |  | 42 nM
CC(C)[C@]12O[C@H]1[C@@H]1O[C@]13[C@]1(O[C@H]1C[C@H]1C4=C(CC[C@@]13C)C(=O)OC4)[C@@H]2O | thymidine uptake | 3 h | 41 nM
